This is an account of results in article PMC10149104 (Journal of medicinal chemistry, 2023).

The test system of series [1] is MV4;11 cells. Briefly: PI uptake in MV4. Type of series: cell-based, human. Conditions: 6.25 μM; WT, CASP1^−/−, CARD8^−/− cells. The essentials: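 MV4;11 cells (WT, CASP1−/− or CARD8−/−) were plated at 2 × 10^4 cells/well in 384-well format in RPMI and treated with test compound (6.25 μM) for 6 h before PI uptake monitoring. PI was added at 10 μM final. Fluorescence (Ex/Em 535/617 nm) was read every 5 min at 37 °C, baseline-corrected to DMSO vehicle and normalised to maximum response.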

Series [2] deals with CARD8-DPP9 ternary complex in HEK 293T^CASP1+GSDMD cells (Homo sapiens, UniProt Q86TI2). Briefly: dTAG-based CARD8-DPP9 ternary complex disruption assay. The class given is cell-based. To be noted: dTAG-13 500 nM; VbP 10 μM, CQ31 20 μM, CQ80 20 μM, VP-OMe 1 mM; 6 h; LDH release.
Sequence of CARD8-DPP9 ternary complex in HEK 293T^CASP1+GSDMD cells (Q86TI2 whole entry, one chain of several): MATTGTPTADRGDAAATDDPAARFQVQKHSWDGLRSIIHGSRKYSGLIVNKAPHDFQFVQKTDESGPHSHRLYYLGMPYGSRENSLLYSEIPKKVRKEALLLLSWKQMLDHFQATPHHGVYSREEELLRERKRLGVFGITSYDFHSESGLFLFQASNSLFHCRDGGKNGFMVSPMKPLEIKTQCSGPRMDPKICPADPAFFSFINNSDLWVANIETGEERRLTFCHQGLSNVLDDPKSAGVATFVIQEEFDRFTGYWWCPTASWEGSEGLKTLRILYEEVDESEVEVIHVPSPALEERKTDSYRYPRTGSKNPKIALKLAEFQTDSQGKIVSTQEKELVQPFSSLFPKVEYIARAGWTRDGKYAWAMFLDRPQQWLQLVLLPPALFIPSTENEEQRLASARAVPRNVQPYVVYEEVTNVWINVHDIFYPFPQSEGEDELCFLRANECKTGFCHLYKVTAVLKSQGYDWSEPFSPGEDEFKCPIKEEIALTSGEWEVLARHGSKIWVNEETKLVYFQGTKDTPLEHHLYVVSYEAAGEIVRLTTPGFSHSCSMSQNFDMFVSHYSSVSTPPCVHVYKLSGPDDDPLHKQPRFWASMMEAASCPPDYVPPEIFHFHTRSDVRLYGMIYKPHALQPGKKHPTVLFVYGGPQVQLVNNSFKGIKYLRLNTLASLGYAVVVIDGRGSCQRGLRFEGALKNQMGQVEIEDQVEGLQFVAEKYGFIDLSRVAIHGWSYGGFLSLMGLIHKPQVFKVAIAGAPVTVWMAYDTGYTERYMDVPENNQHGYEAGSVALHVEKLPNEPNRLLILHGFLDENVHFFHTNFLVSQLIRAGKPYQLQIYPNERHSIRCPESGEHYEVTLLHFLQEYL
Series [3] can be described thus: Stability in cell culture supernatants. The class given is in vitro ADME. Put shortly:
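Test compounds are incubated in conditioned medium collected from MV4;11 cultures for 24 h at 37 °C. Intact compound and the free acid product are then quantified by LC/MS, with species identified by retention time. Values are means ± SEM of three biological replicates.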

In series [4] the test system is MV4;11, OCI-AML2, and THP-1 cells. Briefly: LDH release and GSDMD cleavage immunoblot in WT and CARD8^−/− cells. Type of series: cell-based, human. To be noted: 20 μM, 24 h, but not CARD8^−/−. For orientation: LDH in the medium is a marker of cell lysis.
The test system of series [5] is THP-1 cells. Briefly: LDH release and GSDMD cleavage in knockout THP-1 cells. The class given is cell-based, human. To be noted: 20 μM, 24 h; for Pyroptosis in DPP8/9^−/− THP-1 cells: LDH release and GSDMD cleavage.
In series [6] the target is T1, recombinant human PEPD (Homo sapiens, UniProt P12955).
T1 sequence (P12955 1-493): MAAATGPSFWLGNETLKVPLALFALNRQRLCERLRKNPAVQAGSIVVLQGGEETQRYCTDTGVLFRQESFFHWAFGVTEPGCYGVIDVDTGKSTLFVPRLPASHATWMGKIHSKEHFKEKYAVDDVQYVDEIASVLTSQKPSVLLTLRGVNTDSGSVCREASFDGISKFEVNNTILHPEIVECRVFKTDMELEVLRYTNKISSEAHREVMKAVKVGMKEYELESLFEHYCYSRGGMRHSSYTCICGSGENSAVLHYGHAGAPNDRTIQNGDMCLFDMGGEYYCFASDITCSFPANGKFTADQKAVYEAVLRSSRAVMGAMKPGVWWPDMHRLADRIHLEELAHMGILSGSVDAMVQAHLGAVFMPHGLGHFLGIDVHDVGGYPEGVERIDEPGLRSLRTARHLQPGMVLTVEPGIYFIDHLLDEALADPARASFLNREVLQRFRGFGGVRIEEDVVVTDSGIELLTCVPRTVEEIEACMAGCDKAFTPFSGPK
Briefly: Inhibition of recombinant PEPD, alanine release assay. Type of series: biochemical.

The subject of series [7] is OCI-AML2 cells. Briefly: CTG cell viability in WT and CARD8^−/− OCI-AML2 cells. The class given is cell-based, human. To be noted: 24 h. Put shortly: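 Test compound was added by pintool at various concentrations to OCI-AML2 cells (WT or CARD8−/−) plated at 2000 cells/well in 384-well format, in RPMI 1640 with L-glutamine and 10% FBS. Cells were incubated for 24 h at 37 °C in 5% CO2. CellTiter-Glo was then added, plates were shaken for 2 min and held at 25 °C for 10 min, and luminescence was read.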

For series [8] the following is noted: after 24 h; cited from earlier work.
The subject of series [9] is human resting T cells. Briefly: GSDMD cleavage in human resting T cells. The class given is cell-based. To be noted: 20 μM, 24 h. Put shortly: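 Primary human T cells (>90% purity by flow cytometry) are thawed in RPMI-1640 with 10% FBS and cultured with 30 U/mL IL-2. Cells receive test compound for 24 h, then are washed twice in PBS and lysed by sonication. Protein is normalized before SDS-PAGE, and blots are probed with an anti-GSDMD rabbit polyclonal and imaged by infrared fluorescence.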

Series [10] concerns DOX-inducible CARD8 E274R mutant THP-1 cells. Briefly: CARD8 E274R mutant NT degradation assay in CARD8^−/− THP-1 cells. Type of series: cell-based, human. To be noted: DOX 100 ng/mL 16 h; VbP 10 μM, CQ31/CQ80 20 μM, VP-OMe 1 mM, MeBs 10 μM; 6 h. Put shortly: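 Parental CARD8-knockout THP-1 cells carry a stably integrated doxycycline-inducible CARD8 E274R construct. Cells are grown in RPMI 1640 with L-glutamine and 10% FBS at 37 °C in 5% CO2. They are induced with or without DOX (100 ng/mL, 16 h), then exposed to test compounds for 6 h.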

Series [11] has as its target recombinant XPNPEP1 (Homo sapiens, UniProt Q9NQW7). Briefly: Inhibition of recombinant XPNPEP1, H-Lys. Type of series: biochemical. Conditions: recombinant XPNPEP1.
In series [12] the test system is OCI-AML2 cells. Briefly: PI uptake in OCI-AML2 cells. To be noted: 6.25 μM, compared to CQ31. Type of series: cell-based, human. The essentials: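 OCI-AML2 cells (2 × 10^4 per well, 384-well, RPMI) are treated with 6.25 μM compound, with PI added at 10 μM final. PI fluorescence (Ex/Em 535/617 nm) is recorded at 37 °C every 5 min over 6 h. Signals are baseline-corrected to DMSO vehicle and normalized to the maximum response. Values are means ± SEM of three biological replicates.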

The test system of series [13] is N/TERT-1 immortalized keratinocytes. Briefly: CTG cell viability in N/TERT-1 keratinocytes. The class given is cell-based, human. Conditions: VbP 10 μM, CQ compounds 20 μM, 24 h. The essentials:
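N/TERT-1 keratinocytes are grown in keratinocyte serum-free medium with 1× penicillin/streptomycin, bovine pituitary extract (25 μg/mL) and EGF (0.2 ng/mL) at 37 °C in 5% CO2. Plating density is 2000 cells/well in 384-well plates, with compound added by pin tool. After 24 h, CellTiter-Glo reagent is added, plates are shaken 2 min, held 10 min at 25 °C, and luminescence is read. Values are means ± SEM of three biological replicates.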

Series [14] concerns BMDMs from C57BL/6J mice and RAW264.7 cells. Briefly: LDH release and GSDMD cleavage in mouse BMDMs and RAW264.7 cells. The class given is cell-based. To be noted: VbP 10 μM, CQ31/CQ80 20 μM, 24 h. The essentials:
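BMDMs: bone marrow is collected from femurs and tibias of 7–12-week-old C57BL/6J mice, strained (70 μm) and RBC-lysed. Cells are cultured 6 days at 37 °C in DMEM with 10% FBS and 15–20% L-cell medium, then replated. RAW264.7 cells are grown in DMEM with 10% FBS and seeded at 5 × 10^5 per well in 12-well plates. Both receive compound for 24 h. LDH is read relative to a Triton X-100 lysis control, and immunoblots use an anti-mouse GSDMD rabbit monoclonal. RAW264.7 data are means ± SEM, n = 3.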

Sequence of recombinant XPNPEP1 (Q9NQW7 whole entry): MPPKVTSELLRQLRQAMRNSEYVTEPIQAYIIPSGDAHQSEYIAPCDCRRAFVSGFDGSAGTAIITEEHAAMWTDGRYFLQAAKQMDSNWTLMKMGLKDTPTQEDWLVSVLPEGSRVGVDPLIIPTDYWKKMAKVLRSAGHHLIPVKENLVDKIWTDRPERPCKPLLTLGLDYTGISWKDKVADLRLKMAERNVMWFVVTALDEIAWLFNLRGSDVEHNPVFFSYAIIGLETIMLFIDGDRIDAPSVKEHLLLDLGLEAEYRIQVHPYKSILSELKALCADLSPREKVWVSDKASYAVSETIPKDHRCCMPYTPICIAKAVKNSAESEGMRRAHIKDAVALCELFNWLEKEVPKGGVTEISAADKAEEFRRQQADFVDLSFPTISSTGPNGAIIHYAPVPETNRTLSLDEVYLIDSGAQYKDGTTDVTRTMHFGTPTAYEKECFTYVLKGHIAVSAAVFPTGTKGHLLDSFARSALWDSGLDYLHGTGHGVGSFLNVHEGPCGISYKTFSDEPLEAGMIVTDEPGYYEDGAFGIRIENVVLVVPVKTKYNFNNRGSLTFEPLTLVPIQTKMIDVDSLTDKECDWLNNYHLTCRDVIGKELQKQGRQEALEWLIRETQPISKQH

In the case of `COC(=O)[C@@H]1CCCN1C(=O)[C@@H](O)[C@H](N)CC(C)C` [CQ31], in [1], the “PI uptake in MV4;11 cells” value was “induced PI uptake in WT but not CASP1^−/− or CARD8^−/−”. For the same compound, the “Pyroptosis after dTAG-13 treatment (ternary complex destabilization)” value in series [2] is “induce more pyroptosis after dTAG-13 treatment”. Moreover, the “Time to conversion to CQ04” value in series [3] was at most 30 min. In series [4], the “LDH release and GSDMD cleavage” value was “induced lactate dehydrogenase (LDH) release and GSDMD cleavage”. Further, in series [5], the “Sensitivity of PEPD and XPNPEP1 single knockout THP-1 cells” value is on record as “sensitive”; the “Sensitivity of PEPD/XPNPEP1 double knockout THP-1 cells” value was “completely resistant”; the “Pyroptosis in DPP8/9^−/− THP-1 cells” value is on record as “neither CQ80 nor CQ31 induced any additional pyroptosis”. Also, in series [6], the “PEPD inhibition (in words)” value is “inhibited PEPD and XPNPEP1 similarly”. Moreover, the “Cell death in OCI-AML2 cells” value in series [7] was “induced cell death in WT but not CARD8^−/−”. The “De-esterification to CQ04 in cell culture” value in series [8] is “completely de-esterified”. The “GSDMD cleavage in human resting T cells” value in [9] is on record as “induced GSDMD cleavage”. In series [10], the “Additional cell death in CARD8 E274R assay (NT degradation)” value (“Additional cell death” below) was “do not trigger as much degradation as MeBs”. Besides, in [11], the “XPNPEP1 inhibition (in words)” value was “inhibited PEPD and XPNPEP1 similarly”.

On to `COC(=O)[C@H](CC(C)C)NC(=O)[C@@H]1CCCN1C(=O)[C@@H](O)[C@H](N)CC(C)C` [CQ80, Methyl ((2S,3R)-3-Amino-2-hydroxy-5-methylhexanoyl)-l-prolyl-l-leucinate], for which the “PI uptake in MV4;11 cells” value in series [1] is given as “induced PI uptake in WT but not CASP1^−/− or CARD8^−/−”. Also, in series [12], the “Rate of lytic cell death by PI uptake in OCI-AML2 cells” value is recorded as “caused more rapid lytic cell death”. For the same compound, the “Pyroptosis after dTAG-13 treatment (ternary complex destabilization)” value in [2] is recorded as “induce more pyroptosis after dTAG-13 treatment”. Also, the Fraction remaining intact in [3] (after 24 h at 37 °C) is recorded as ~ 50%. For the same compound, in series [13], the “Cell death in N/TERT-1 keratinocytes (human NLRP1 activation)” value is listed as “does not activate”. Besides, the “LDH release and GSDMD cleavage” value in series [4] is “induced lactate dehydrogenase (LDH) release and GSDMD cleavage”. In addition, in series [5], the “Sensitivity of PEPD and XPNPEP1 single knockout THP-1 cells” value is listed as “sensitive”; the “Sensitivity of PEPD/XPNPEP1 double knockout THP-1 cells” value is given as “completely resistant”; the “Pyroptosis in DPP8/9^−/− THP-1 cells” value is on record as “neither CQ80 nor CQ31 induced any additional pyroptosis”. For the same compound, the “Pyroptosis in mouse BMDMs and RAW264.7 cells (rodent NLRP1 activation)” value in series [14] is reported as “does not activate”. Moreover, in [7], the “Cell death in OCI-AML2 cells” value is “induced cell death in WT but not CARD8^−/−”. Moreover, the “GSDMD cleavage in human resting T cells” value in series [9] is given as “induced GSDMD cleavage”. In [10], the “Additional cell death” value is on record as “do not trigger as much degradation as MeBs”.

`CC(C)[C@H](N)C(=O)N1CCC[C@H]1B(O)O` [VbP, ValboroPro, reference compound]: the “Cell death in N/TERT-1 keratinocytes (human NLRP1 activation)” value in series [13] is “induced cell death”. The “Pyroptosis in mouse BMDMs and RAW264.7 cells (rodent NLRP1 activation)” value in series [14] was “induced pyroptosis”. Besides, in [10], the “Additional cell death” value was “did not cause substantially more death”.
